Each block holds one compound with its values, some of them ahead of it.
Key:
Rattus norvegicus [1] = experiment: (§1) Antiarthritic activity in MIA-induced osteoarthritis Lewis rat model assessed as decrease in aggrecan degradation products by measuring ARGNV levels in synovial fluid at 30 mg/kg, po bid starting on day 3 post MIA induction measured at 4 hrs post single oral dose on day 7 by ELISA relative to control; type: functional; parameters: scale not given: the % may be the effect or the level left
Summary of the method: (§2)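 Male Lewis rats aged 7-8 weeks received 3 mg freshly prepared MIA (sodium salt) in 0.9% saline intra-articularly into the right knee on day 0, with saline alone in the left knee. Inhibitor or vehicle (1% hydroxyethyl cellulose, 0.25% Tween 80, 0.05% antifoam) was given PO BID from day 3, with a single dose on day 7. Knees were saline-lavaged 4 h later, and aggrecan fragments were quantified by ELISA.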

Rattus norvegicus [2] = experiment: Drug metabolism in po or iv dosed bile-duct cannulated rat assessed as glutathione conjugation by HPLC-MS analysis; type: ADME, organism-based; details: in vivo
[3] = target: Macrophage metalloelastase (Homo sapiens, UniProt P39900); experiment: Inhibition of human MMP12 using Mca-PQGL-(3-[2, 4-dinitrophenyl]-L-2, 3-diaminopropionyl)-AR-OH as substrate after 2 to 4 hrs by fluorescence assay
Chain of Macrophage metalloelastase (P39900 whole entry): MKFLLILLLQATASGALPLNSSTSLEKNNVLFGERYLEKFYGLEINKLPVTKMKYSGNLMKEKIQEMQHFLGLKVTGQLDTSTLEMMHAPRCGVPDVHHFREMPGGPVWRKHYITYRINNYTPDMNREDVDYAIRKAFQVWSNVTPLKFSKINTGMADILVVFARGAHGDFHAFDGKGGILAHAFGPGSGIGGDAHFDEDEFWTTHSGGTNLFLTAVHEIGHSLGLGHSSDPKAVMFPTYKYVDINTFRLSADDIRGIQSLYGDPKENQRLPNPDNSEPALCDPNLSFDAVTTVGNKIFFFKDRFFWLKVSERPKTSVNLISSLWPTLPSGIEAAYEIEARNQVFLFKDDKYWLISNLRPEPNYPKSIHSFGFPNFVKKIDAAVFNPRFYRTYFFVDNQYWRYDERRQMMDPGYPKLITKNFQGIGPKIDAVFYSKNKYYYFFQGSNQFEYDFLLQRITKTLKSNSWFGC

[4] = AUC (0 to 24 hrs) in rat at 1 mg/kg, iv; type: ADME, organism-based; parameters: time < 24 hr, dose 1 mg/kg, route intravenous; details: in vivo
Summary of the method: (§3)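 Rat plasma pharmacokinetics after IV dosing at 1 mg/kg or oral dosing at 10 mg/kg. Plasma concentrations were followed to 24 h.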

[5] = Half life in rat at 1 mg/kg, iv; type: ADME, organism-based; details: in vivo
[6] = Clearance in rat at 1 mg/kg, iv; type: ADME, organism-based; details: in vivo
[7] = AUC (0 to 24 hrs) in rat at 10 mg/kg, po; type: ADME, organism-based; parameters: dose 10 mg/kg, time < 24 hr, route oral; details: in vivo; summary of the method: as §3
Stromelysin-1 = Stromelysin-1 (Homo sapiens, UniProt P08254); experiment: Inhibition of human MMP3 using Mca-PQGL-(3-[2, 4-dinitrophenyl]-L-2, 3-diaminopropionyl)-AR-OH as substrate after 2 to 4 hrs by fluorescence assay
Chain of Stromelysin-1 (P08254 whole entry): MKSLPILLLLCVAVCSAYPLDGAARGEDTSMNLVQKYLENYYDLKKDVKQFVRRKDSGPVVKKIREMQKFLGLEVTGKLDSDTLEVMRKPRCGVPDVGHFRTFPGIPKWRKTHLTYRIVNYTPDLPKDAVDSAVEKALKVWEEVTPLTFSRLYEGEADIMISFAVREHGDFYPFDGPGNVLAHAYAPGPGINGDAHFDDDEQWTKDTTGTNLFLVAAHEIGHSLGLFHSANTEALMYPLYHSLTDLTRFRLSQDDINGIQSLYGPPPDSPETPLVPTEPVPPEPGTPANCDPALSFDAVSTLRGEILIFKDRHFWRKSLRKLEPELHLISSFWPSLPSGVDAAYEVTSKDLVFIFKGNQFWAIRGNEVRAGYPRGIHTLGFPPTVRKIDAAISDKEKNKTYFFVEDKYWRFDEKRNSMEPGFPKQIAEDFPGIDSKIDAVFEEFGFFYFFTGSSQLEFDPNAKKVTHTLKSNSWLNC

[8] = Oral bioavailability in rat at 10 mg/kg; type: ADME, organism-based; details: in vivo
[9] = Plasma concentration in rat at 1 mg/kg, iv measured at 12 hrs post dose; type: ADME, organism-based
[10] = Cmax in rat at 10 mg/kg, po; type: ADME, organism-based; parameters: dose 10 mg/kg, route oral; details: in vivo
Rattus norvegicus [11] = experiment: as §1, with “75” for “30”; type: functional; parameters: scale not given: the % may be the effect or the level left; summary of the method: as §2
Rattus norvegicus [12] = experiment: as §1, with “10” for “30”; type: functional; parameters: scale not given: the % may be the effect or the level left; summary of the method: as §2
[13] = Cmax in rat at 1 mg/kg, iv; type: ADME, organism-based; parameters: dose 1 mg/kg, route intravenous; details: in vivo
[14] = Plasma concentration in rat at 10 mg/kg, po measured at 12 hrs post dose; type: ADME, organism-based
[15] = Tmax in rat at 10 mg/kg, po; type: ADME, organism-based; details: in vivo
[16] = Half life in rat at 10 mg/kg, po; type: ADME, organism-based; details: in vivo
[17] = Volume of distribution in rat at 1 mg/kg, iv; type: ADME, organism-based; details: in vivo
[18] = target: 72 kDa type IV collagenase (Homo sapiens, UniProt P08253); experiment: Inhibition of human MMP2 using Mca-PQGL-(3-[2, 4-dinitrophenyl]-L-2, 3-diaminopropionyl)-AR-OH as substrate after 2 to 4 hrs by fluorescence assay
Chain of 72 kDa type IV collagenase (P08253 whole entry): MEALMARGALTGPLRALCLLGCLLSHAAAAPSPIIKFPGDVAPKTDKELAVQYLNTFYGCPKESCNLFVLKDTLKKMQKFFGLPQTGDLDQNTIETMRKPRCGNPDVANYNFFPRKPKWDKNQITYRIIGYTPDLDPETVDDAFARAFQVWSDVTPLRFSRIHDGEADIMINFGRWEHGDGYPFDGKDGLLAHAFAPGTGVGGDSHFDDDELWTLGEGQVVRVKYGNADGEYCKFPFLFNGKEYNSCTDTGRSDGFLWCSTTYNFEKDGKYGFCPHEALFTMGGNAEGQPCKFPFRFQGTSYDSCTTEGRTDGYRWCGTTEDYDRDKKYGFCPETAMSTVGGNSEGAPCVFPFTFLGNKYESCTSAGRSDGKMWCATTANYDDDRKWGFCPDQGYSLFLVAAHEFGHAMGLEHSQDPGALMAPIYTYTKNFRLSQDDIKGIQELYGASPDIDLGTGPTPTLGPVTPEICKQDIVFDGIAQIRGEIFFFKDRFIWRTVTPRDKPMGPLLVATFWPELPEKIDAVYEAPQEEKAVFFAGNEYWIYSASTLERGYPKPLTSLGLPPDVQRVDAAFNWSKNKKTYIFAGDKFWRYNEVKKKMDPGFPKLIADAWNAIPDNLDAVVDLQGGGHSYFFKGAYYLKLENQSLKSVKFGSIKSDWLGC

[19] = target: Matrix metalloproteinase-14 (Homo sapiens, UniProt P50281); experiment: Inhibition of human MMP14 using Mca-PQGL-(3-[2, 4-dinitrophenyl]-L-2, 3-diaminopropionyl)-AR-OH as substrate after 2 to 4 hrs by fluorescence assay
Collagenase 3 = Collagenase 3 (Homo sapiens, UniProt P45452); experiment: Inhibition of human MMP13 using Mca-PQGL-(3-[2, 4-dinitrophenyl]-L-2, 3-diaminopropionyl)-AR-OH as substrate after 2 to 4 hrs by fluorescence assay
[20] = target: T1, A disintegrin and metalloproteinase with thrombospondin motifs 4 (Homo sapiens, UniProt O75173); experiment: Inhibition of human ADAMTS4 using VQTVTWPDMELPLPRNITEGEARGSVILTVKPIFEVSPSPLKG peptide as substrate after 3 hrs by Alphascreen assay
T1 sequence (O75173 whole entry): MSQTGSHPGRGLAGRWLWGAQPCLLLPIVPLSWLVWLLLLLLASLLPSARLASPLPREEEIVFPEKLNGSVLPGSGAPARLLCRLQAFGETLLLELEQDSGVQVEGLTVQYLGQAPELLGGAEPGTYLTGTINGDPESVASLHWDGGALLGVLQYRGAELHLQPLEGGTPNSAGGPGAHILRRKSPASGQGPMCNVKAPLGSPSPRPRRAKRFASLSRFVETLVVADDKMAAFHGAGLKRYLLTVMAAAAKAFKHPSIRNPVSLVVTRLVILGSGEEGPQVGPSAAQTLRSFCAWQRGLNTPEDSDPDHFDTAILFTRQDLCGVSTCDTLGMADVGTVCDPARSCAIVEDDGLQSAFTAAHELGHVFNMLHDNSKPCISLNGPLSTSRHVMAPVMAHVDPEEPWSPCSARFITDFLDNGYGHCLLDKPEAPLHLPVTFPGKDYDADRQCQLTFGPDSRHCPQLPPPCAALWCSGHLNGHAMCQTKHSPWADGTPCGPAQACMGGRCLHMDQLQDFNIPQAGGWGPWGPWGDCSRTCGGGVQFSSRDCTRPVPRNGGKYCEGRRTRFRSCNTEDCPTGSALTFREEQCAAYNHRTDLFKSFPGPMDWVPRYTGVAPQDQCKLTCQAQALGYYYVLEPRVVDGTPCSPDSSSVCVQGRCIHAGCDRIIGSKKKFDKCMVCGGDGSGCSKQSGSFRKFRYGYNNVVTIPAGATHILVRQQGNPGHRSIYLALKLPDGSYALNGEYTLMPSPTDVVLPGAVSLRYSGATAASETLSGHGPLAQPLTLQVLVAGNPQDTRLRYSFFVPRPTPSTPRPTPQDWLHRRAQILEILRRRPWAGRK

[21] = target: T2, A disintegrin and metalloproteinase with thrombospondin motifs 5 (Homo sapiens, UniProt Q9UNA0); experiment: Inhibition of human ADAMTS5 using VQTVTWPDMELPLPRNITEGEARGSVILTVKPIFEVSPSPLKG peptide as substrate after 3 hrs in the presence of 50% Lewis rat plasma by Alphascreen assay
T2 sequence (Q9UNA0 whole entry): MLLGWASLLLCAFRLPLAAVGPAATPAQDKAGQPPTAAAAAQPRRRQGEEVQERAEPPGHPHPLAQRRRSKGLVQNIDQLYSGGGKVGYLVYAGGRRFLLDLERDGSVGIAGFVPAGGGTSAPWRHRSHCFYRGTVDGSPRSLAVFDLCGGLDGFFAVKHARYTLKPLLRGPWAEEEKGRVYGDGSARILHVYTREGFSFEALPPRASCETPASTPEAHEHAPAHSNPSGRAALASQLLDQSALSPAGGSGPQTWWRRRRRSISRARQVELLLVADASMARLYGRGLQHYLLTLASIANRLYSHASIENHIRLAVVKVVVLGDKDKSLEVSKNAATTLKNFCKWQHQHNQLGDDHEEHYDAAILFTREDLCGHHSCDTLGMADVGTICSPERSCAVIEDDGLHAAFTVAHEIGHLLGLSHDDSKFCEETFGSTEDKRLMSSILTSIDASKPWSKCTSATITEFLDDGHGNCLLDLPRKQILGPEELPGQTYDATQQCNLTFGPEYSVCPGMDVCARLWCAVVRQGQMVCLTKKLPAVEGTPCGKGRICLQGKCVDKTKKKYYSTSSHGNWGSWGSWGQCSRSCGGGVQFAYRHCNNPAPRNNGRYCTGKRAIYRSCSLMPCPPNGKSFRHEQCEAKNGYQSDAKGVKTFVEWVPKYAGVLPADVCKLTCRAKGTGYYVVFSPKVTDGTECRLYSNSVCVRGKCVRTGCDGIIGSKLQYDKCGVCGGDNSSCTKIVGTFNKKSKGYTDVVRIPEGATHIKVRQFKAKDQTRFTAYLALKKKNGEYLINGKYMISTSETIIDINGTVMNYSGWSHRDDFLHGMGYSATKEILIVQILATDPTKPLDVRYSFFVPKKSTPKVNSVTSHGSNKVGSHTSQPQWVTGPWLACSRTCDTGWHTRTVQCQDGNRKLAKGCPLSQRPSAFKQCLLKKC

[22] = target: T2, A disintegrin and metalloproteinase with thrombospondin motifs 5; experiment: Inhibition of human ADAMTS5 using VQTVTWPDMELPLPRNITEGEARGSVILTVKPIFEVSPSPLKG peptide as substrate after 3 hrs by Alphascreen assay

Drug metabolism (Rattus norvegicus [2]): Metabolite_Notdetected
IC50 [3]: < 1 nM
Compound: C[C@@]1(O)CCCN(S(=O)(=O)c2ccc(OCc3ccc(F)cc3Cl)cc2)[C@H]1C(=O)NO
Activity (Rattus norvegicus [1]): 50%

IC50 [3]: 70 nM
Compound: C[C@]1(CNC(=O)COc2ccc(Cl)cc2)NC(=O)NC1=O

Drug metabolism (Rattus norvegicus [2]): Metabolite_Notdetected
Compound: CC(C)[C@H](Cc1ccc(C(F)(F)F)cc1)C(=O)NC[C@@]1(C2CC2)NC(=O)NC1=O

Drug metabolism (Rattus norvegicus [2]): Metabolite_Notdetected
Compound: CC(C)(Cc1ccc(C(F)(F)F)cc1)C(=O)NC[C@@]1(C2CC2)NC(=O)NC1=O

AUC(0-t) at 24 h [4]: 1.3 µM·h
half-life [5]: 1.5 h
clearance [6]: 33 mL/min/kg
AUC(0-t) at 24 h [7]: 22 µM·h
IC50 (Stromelysin-1): > 100000 nM
bioavailability [8]: 100%
Drug metabolism (Rattus norvegicus [2]): Metabolite_Notdetected
concentration at 12 h [9]: < 5 nM
Cmax [10]: 6600 nM
Cmax [13]: 1600 nM
concentration at 12 h [14]: 29 nM
Tmax [15]: 0.5 h
half-life [16]: 2.6 h
Vd [17]: 4.3 L/kg
Compound: O=C1NC(=O)[C@](CNC(=O)[C@@H](Cc2ccc(C(F)(F)F)cc2)C2CC2)(C2CC2)N1
Activity (Rattus norvegicus [1]): 52%
Activity (Rattus norvegicus [11]): 53%
Activity (Rattus norvegicus [12]): 41%

Drug metabolism (Rattus norvegicus [2]): Metabolite_Notdetected
Compound: C[C@H](Cc1ccc(C(F)(F)F)cc1)C(=O)NC[C@@]1(C2CC2)NC(=O)NC1=O

IC50 [18]: 3000 nM
Drug metabolism (Rattus norvegicus [2]): Metabolite_Notdetected
Compound: CC[C@H](Cc1ccc(C(F)(F)F)cc1)C(=O)NC[C@@]1(C2CC2)NC(=O)NC1=O

IC50 [19]: 1600 nM
IC50 (Stromelysin-1): 2000 nM
IC50 (Collagenase 3): 340 nM
IC50 [18]: 280 nM
Drug metabolism (Rattus norvegicus [2]): Metabolite_Notdetected
IC50 [3]: 7 nM
Compound: C[C@@H](Cc1ccc(C(F)(F)F)cc1)C(=O)NC[C@@]1(C2CC2)NC(=O)NC1=O

IC50 [3]: 9 nM
Compound: O=C1NC(=O)[C@](CNC(=O)c2cc3cc(C(F)(F)F)ccc3o2)(C2CC2)N1

IC50 [19]: 3400 nM
IC50 [20]: 4 nM
IC50 (Stromelysin-1): 660 nM
IC50 (Collagenase 3): 320 nM
IC50 [18]: 310 nM
Drug metabolism (Rattus norvegicus [2]): Metabolite_Notdetected
IC50 [21]: 52 nM
IC50 [22]: 5 nM
IC50 [3]: 5 nM
Compound: O=C(CCc1ccc(C(F)(F)F)cc1)NC[C@@]1(C2CC2)NC(=O)NC1=O
